Series [1] deals with T1, Aldo-keto reductase family 1 member C3 (Homo sapiens, UniProt P42330).
T1 sequence (P42330 whole entry): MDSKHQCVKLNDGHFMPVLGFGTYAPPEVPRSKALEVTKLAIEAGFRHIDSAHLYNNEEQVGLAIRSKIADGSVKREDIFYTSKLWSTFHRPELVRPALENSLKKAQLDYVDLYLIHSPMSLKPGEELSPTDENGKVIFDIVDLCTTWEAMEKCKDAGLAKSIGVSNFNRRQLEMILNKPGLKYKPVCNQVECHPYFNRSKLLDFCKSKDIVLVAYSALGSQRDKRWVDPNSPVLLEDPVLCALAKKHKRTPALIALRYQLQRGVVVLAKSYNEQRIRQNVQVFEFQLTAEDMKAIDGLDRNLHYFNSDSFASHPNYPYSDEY
Kind of series: Inhibition of recombinant human AKR1C3 transfected in Escherichia coli BL21 (DE) assessed as reduction in NADPH production using S-tetralol as substrate by fluorescence based analysis. In outline:
(§1)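 GST-tagged human AKR1C2 or AKR1C3 made in bacteria (IPTG 0.5 mM, 2 h), purified on glutathione sepharose and thrombin-cleaved. Assay in 100 mM phosphate pH 7 with 200 μM NADP+ and 10% EtOH at 37 °C. S-tetralol was 15 μM for AKR1C2 and 160 μM for AKR1C3. NADPH fluorescence read at 340/460 nm. Inhibition from initial velocities versus solvent controls; ≥3 experiments in triplicate.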

Series [2] can be described thus: Solubility of the compound in PBS at pH 7.4 incubated for 24 hrs by UHPLC analysis. It is filed as physicochemical. In outline: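 About 1 mg of solid was shaken in 1 mL of 50 mM PBS pH 7.4 at 25 °C for 24 h, then filtered (0.45 μm). The filtrate was run on C18 UHPLC with a water/methanol gradient in 0.1% TFA, read at 254 and 230 nm. Concentration came from external calibration over 1-200 μM; detection limit 1 μM.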

Series [3] deals with T2, Aldo-keto reductase family 1 member C2 (Homo sapiens) (UniProt P52895).
T2 sequence (whole entry): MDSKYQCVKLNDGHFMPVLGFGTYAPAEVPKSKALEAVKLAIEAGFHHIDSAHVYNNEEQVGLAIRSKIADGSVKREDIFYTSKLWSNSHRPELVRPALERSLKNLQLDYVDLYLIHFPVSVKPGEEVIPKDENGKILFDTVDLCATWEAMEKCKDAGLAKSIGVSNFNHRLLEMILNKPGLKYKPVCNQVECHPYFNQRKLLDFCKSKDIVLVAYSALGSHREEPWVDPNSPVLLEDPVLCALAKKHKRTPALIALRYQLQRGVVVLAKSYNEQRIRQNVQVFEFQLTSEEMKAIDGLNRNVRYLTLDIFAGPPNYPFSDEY
Briefly: Inhibition of recombinant human AKR1C2 transfected in Escherichia coli BL21 (DE) assessed as reduction in NADPH production at 50 uM using S-tetralol as substrate by fluorescence based analysis relative to control. In outline:
as §1

In series [4] the test system is CWR22R. Briefly: Antiproliferative activity against human 22Rv1 cells expressing AKR1C3 assessed as inhibition of cell growth incubated for 72 hrs by SRB assay. It is filed as functional, cell-based. The conditions noted are these: 22Rv1, 72 h. In outline: (§2)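 22RV1 cells in RPMI with 10% FCS, 37 °C, 5% CO2. Seeded at 10,000/well in medium with 10% charcoal-stripped serum and left 24 h. Inhibitor dilutions in DMSO added in triplicate for 72 h; DMSO controls at most 1% v/v. Growth read by sulforhodamine B colorimetric assay. IC50 from the mean of three separate experiments.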
(In SRB staining, fixed cells bind dye roughly in proportion to their protein.)

The nature of series [5]: Lipophilicity, logD of the compound in n-octanol and phosphate buffer at pH 7.4 incubated for 4 hrs by UV-Vis spectrophotometer based shake flask method. It is filed as physicochemical. The method in brief: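 Shake-flask logD between n-octanol and 50 mM PBS pH 7.4 (ionic strength 0.15 M, KCl). The phases were pre-saturated for 4 h, then shaken ~20 min with compound and centrifuged. Aqueous concentration was read by UV at λmax against calibration curves. Each value averages at least six measurements.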

In series [6] the target is T2, Aldo-keto reductase family 1 member C2 (Homo sapiens). Kind of series: Inhibition of recombinant human AKR1C2 transfected in Escherichia coli BL21 (DE) assessed as reduction in NADPH production at 100 uM using S-tetralol as substrate by fluorescence based analysis relative to control. The method in brief: as §1
Series [7] concerns CWR22R. Kind of series: Antiproliferative activity against human 22Rv1 cells expressing AKR1C3 assessed as reduction in cell viability at 40 to 60 uM incubated for 72 hrs in presence of , enzalutamide by SRB assay relative to either drug alone. It is filed as functional. The note with it: dose 40-60 µM. The method in brief: (§3)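 Co-treatment in 22RV1 cells seeded in charcoal-stripped serum medium. Test compound at 40 or 60 μM was given for 72 h with 10 μM abiraterone or 30 μM enzalutamide, or with no drug. Growth was read by SRB assay and expressed as % T/C (mean OD treated / mean OD control × 100).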

The test system of series [8] is CWR22R. Briefly: Antiproliferative activity against human 22Rv1 cells expressing AKR1C3 assessed as reduction in cell viability at 40 to 60 uM incubated for 72 hrs in presence of abiraterone by SRB assay relative to either drug alone. It is filed as functional. The conditions noted are these: dose 40-60 µM. The method in brief: as §3
In series [9] the test system is CWR22R. Kind of series: Inhibition of prostate specific antigen expression in human 22Rv1 cells expressing AKR1C3 at 5 to 50 uM incubated for 72 hrs by Western blot analysis. Format: functional, cell-based. The note with it: dose 5-50 µM. The method in brief:
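22RV1 cells seeded at 300,000/well in charcoal-stripped serum medium for 24 h, then treated 72 h at 5 or 50 μM in DMSO (≤0.5% v/v). RIPA lysates of 30 μg protein blotted with anti-PSA (1:500, overnight 4 °C) and HRP secondary. β-actin was the loading control. Densitometric PSA/β-actin as fold change; duplicate.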
On the technique in general: A western blot detects proteins with antibodies after separation by electrophoresis.

For series [10], the target named is T3, Aldo-keto reductase family 1 member C2 (Homo sapiens, UniProt P52895).
T3 sequence (P52895 whole entry): T2 sequence (whole entry)
Kind of series: Inhibition of recombinant human AKR1C2 transfected in Escherichia coli BL21 assessed as reduction in NADP+-dependent S-tetralol oxidation incubated for 20 mins by absorbance based analysis.

Series [11] can be described thus: Ionization constant, pKa of the compound by potentiometric titration method. Format: physicochemical. The method in brief: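 pKa was measured by potentiometric titration on a Sirius T3 in MDM cosolvent (20% acetonitrile, 20% dioxane, 20% methanol), with added percentages varied.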
Series [12] concerns CWR22R. Kind of series: Antiproliferative activity against human 22Rv1 cells expressing AKR1C3 assessed as reduction in cell viability at 100 uM incubated for 72 hrs by SRB assay relative to control. It is filed as functional. The method in brief: as §2
Series [13] can be described thus: Inhibition of androstenedione induced testosterone production in human 22Rv1 cells expressing AKR1C3 assessed as reduction in testosterone level to 0.5 uM pretreated for 1 hr followed by androstenedione addition and measured after 24 hrs by ELISA relative to control. Format: functional, CWR22R. The note with it: time 25 hrs. The method in brief: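 22RV1 cells seeded at 30,000/well in medium with 10% charcoal-stripped serum and left 24 h. Inhibitor added 1 h before 30 nM androstenedione, then 24 h more. Supernatant (1:2) assayed for testosterone by ELISA read at 405 nm against a standard curve. Mean of three experiments, each in triplicate.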
In general terms: An ELISA detects its analyte on a solid surface through an enzyme-linked reagent.

Series [14] addresses T2, Aldo-keto reductase family 1 member C2 (Homo sapiens). Briefly: Inhibition of recombinant human AKR1C2 transfected in Escherichia coli BL21 (DE) assessed as reduction in NADPH production at 20 uM using S-tetralol as substrate by fluorescence based analysis relative to control. In outline:
as §1

The values that follow come from ChEMBL document CHEMBL5120830, “New aldo-keto reductase 1C3 (AKR1C3) inhibitors based on the hydroxytriazole scaffold” (Eur J Med Chem, 2022).

≈ marks a conversion by molar mass, not a printed value. Calls of active or inactive are those of the source. The calls are words filed in the database; no cut-off is given here. Some results are limits rather than exact numbers.

For orientation: IC50 means the point on the concentration scale where inhibition reaches its midpoint. In general, solubility refers to the dissolved amount per volume that the medium holds. A high value points to much dissolved substance. The inhibition is the percentage by which the read-out fell short of the control. As usually defined, the logD is the decadic logarithm of the distribution of all forms, ionised or not, between an organic phase and buffer at a given pH. In the case of `COc1ccc(Cn2nnc(O)c2C(=O)Nc2cccc(-c3ccc(OC)cc3)c2)cc1`, the IC50 in series [1] stood at 0.22 µM; in series [4], 50.1 µM. The solubility at 24 h in series [2] was < 1 µM. The inhibition in [3] is 31.6%. This molecule also registered a logD at 4 h in series [5] of 2.59.
On to `COc1ccc(Cn2nnc(O)c2C(=O)Nc2cccc(Oc3ccccc3)c2)cc1`, for which the inhibition in series [6] was determined as 72.8%. The half-inhibitory concentration (IC50) is 0.11 µM in [1] and 65 µM in series [4]. The Activity in series [7] is 50%; in series [8], >20%. Moreover, in series [2], the solubility at 24 h was < 1 µM. In series [9], the inhibition entry was “Active”.
Turning to `COc1ccc2[nH]c(C(=O)N3CCC(CC(C)(C)O)CC3)cc2c1` [ASP-9521], in series [10], the IC50 is > 20 µM.
With `COc1ccc(Cn2nnc(O)c2C(=O)Nc2ccc(Oc3ccccc3)cc2)cc1`, the inhibition in series [6] was found to be 57.8%. Moreover, the figures for the IC50 in series [1] and in series [4] were 0.27 µM and 58.2 µM, respectively. For the same molecule, the solubility at 24 h in series [2] is < 1 µM.
One may read the pKa as the pH at which an ionisable group is half protonated. High values mean a group that holds its proton tightly, low ones a group that gives up its proton readily. On to `COc1ccc(Cn2nnc(O)c2C(=O)Nc2cccc(-c3cccc(O)c3)c2)cc1`, for which the inhibition in series [6] was 38.5%. Further, the IC50 in [1] was found to be 0.21 µM; in series [4], 75.7 µM. The molecule also registered a solubility at 24 h in [2] of 40.3 µM (≈ 16.8 µg/mL). In series [11], this molecule had a pKa of 4.9. Further, in [5], the pH-dependent lipophilicity (logD) at 4 h came to 2.25.
`COc1ccc(Cn2nnc(O)c2C(=O)Nc2ccc3c(c2)ncn3-c2ccccc2)cc1`: the IC50 was 1.63 µM in series [1] and > 100 µM in series [4]. Also, in series [12], the Activity came to 36.88%. For the same molecule, in series [2], the concentration in solution (solubility at 24 h) was 1.25 µM (≈ 0.551 µg/mL). The molecule also had a logD at 4 h in [5] of 2.19.
Regarding `COc1ccc(Cn2nnc(O)c2C(=O)Nc2cccc(-c3ccccc3)c2)cc1`, the inhibition in series [6] is 30.5%. Besides, the IC50 is 0.069 µM in series [1] and 52.1 µM in series [4]. Further, the Activity in series [7] is 30%; in series [8], >20%. In addition, the solubility at 24 h in series [2] was < 1 µM. Also, in series [9], the inhibition result is “Active”. Also, the inhibition at 0.5 µM in series [13] amounted to 20%. In addition, the logD at 4 h in series [5] is 2.3.
Consider `COc1ccc(Cn2nnc(O)c2C(=O)Nc2cccc(C(F)(F)F)c2)cc1`, for which the inhibition in series [6] amounted to 59.9%. This molecule had a solubility at 24 h in series [2] of 21.2 µM (≈ 8.32 µg/mL). In series [5], the log distribution coefficient (logD) at 4 h stood at 1.1.
As for `COc1ccc(Cc2onc(O)c2C(=O)Nc2cccc(-c3ccccc3)c2)cc1`, the inhibition in [6] came out at 7.32%. In addition, the results for the concentration for half-maximal inhibition (IC50) in series [1] and in series [4] were 0.19 µM and 54.8 µM, respectively. The solubility at 24 h in series [2] is 10.8 µM (≈ 4.3 µg/mL). The molecule further yielded a pKa in series [11] of 4.5. The molecule further registered a log distribution coefficient (logD) at 4 h in series [5] of 2.16.
As to `COc1ccc(Cn2nnc(O)c2C(=O)Nc2cccc(-c3cccc(OC)c3)c2)cc1`, the inhibition in [6] was 45.3%. Besides, the IC50 in series [1] was determined as 0.26 µM; in [4], 59 µM. Further, in series [2], the solubility at 24 h is < 1 µM. Moreover, the logD at 4 h in [5] turned out to be 2.5.
Take `COc1ccc(Cn2nnc(O)c2C(=O)Nc2cccc(-c3ccc(O)cc3)c2)cc1`: the inhibition in series [6] worked out at 37.9%. Moreover, the IC50 in [1] was determined as 0.31 µM; in series [4] it was 67.5 µM. The molecule also gave a solubility at 24 h in [2] of 2.05 µM (≈ 0.854 µg/mL). This molecule also registered a log distribution coefficient (logD) at 4 h in series [5] of 2.19.
For `COc1ccc(Cn2nnc(O)c2C(=O)Nc2cc(C(F)(F)F)cc(C(F)(F)F)c2)cc1`, in that order: 33.6%, 0.4 µM, 33.8 µM, 6.91 µM (≈ 3.18 µg/mL) and 2.47.
As to `COc1ccc(Cn2nnc(O)c2C(=O)Nc2ccc(-c3ccccc3)cc2)cc1`, the figures for the IC50 in series [1] and in [4] were 0.47 µM and 57.9 µM, respectively. In addition, the solubility at 24 h in series [2] was < 1 µM. Moreover, the inhibition in series [14] was determined as 30%. In series [5], this molecule returned a log distribution coefficient (logD) at 4 h of 2.19.
